Key:
Renin (Sus scrofa) = experiment: Inhibition of renin was measured using hog kidney renin and the radiolabeled synthetic substrate, H-Ile-His-Pro-Phe-His-Leu-[14C]Leu-Val-Tyr-Ser-OH
Pepsin A [1] = target: Pepsin A (Sus scrofa, UniProt P00791); experiment: Pepsin inhibition was measured using the synthetic heptapeptide substrate Phe-Gly-His-Phe-(N02)-Phe-Ala- Phe-OMe
Summary of the method: (§1)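 Nitrophenylalanine-containing heptapeptide substrate hydrolysis by pepsin; run at five substrate and three inhibitor concentrations per analogue, with Ki calculated by a previously described method.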

Pepsin A [2] = target: Pepsin A (Homo sapiens, UniProt P0DJD9); experiment: Pepsin inhibition using synthetic heptapeptide substrate Phe-Gly-His-Phe-(N02)-Phe-Ala- Phe-OMe
Summary of the method: as §1

Pepsin A (Sus scrofa, UniProt P00791), sequence (P00791 whole entry): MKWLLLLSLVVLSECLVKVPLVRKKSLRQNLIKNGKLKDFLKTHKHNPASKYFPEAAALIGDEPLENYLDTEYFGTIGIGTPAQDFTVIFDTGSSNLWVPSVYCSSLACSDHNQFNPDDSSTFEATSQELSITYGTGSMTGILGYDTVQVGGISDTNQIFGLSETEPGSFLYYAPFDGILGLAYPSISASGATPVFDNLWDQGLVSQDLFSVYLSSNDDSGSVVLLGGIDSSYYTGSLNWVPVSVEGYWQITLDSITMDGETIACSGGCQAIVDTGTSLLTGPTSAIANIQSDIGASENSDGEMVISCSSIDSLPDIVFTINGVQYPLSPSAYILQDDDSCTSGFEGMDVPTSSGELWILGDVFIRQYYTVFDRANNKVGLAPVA
Pepsin A (Homo sapiens, UniProt P0DJD9), sequence (P0DJD9 whole entry): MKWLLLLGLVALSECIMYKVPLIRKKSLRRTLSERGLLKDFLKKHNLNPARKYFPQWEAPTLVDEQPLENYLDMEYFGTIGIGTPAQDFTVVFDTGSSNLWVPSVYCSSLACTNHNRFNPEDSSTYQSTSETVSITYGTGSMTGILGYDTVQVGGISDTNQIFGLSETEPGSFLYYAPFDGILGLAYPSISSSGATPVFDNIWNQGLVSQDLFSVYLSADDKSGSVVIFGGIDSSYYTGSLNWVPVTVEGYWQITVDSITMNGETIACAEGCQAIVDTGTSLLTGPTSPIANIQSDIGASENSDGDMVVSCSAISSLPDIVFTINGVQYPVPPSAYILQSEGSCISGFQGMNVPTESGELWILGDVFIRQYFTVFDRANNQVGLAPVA

Row | Compound | IC50 (Renin (Sus scrofa)) | Ki (Pepsin A [1]) | Ki (Pepsin A [2])
1 | CC(C)CCNC(=O)[C@@H](C)NC(=O)C[C@H](O)C(CC(C)C)NC(=O)CC(C)C (stereo partly drawn) | > 330000 nM | 350 nM | 
2 | CC(C)CCNC(=O)[C@H](C)NC(=O)C[C@H](O)NC(C(=O)[C@H](NC(=O)CC(C)C)C(C)C)c1ccccc1 (stereo partly drawn) |  | 0.9 nM | 
3 | CC(C)CCNC(=O)[C@H](C)NC(=O)C[C@H](O)C(CC(C)C)NC(=O)[C@H](NC(=O)CC(C)C)C(C)C (stereo partly drawn) |  | 1.1 nM | 
4 | CC(C)CC(=O)N[C@@H](C(=O)N[C@@H](C(=O)NC(CC(C)C)[C@@H](O)CC(=O)N[C@H](C)C(=O)NC(CC(C)C)[C@@H](O)CO)C(C)C)C(C)C (stereo partly drawn) |  | 0.0457 nM | 
5 | CC(C)CC(=O)N[C@@H](C(=O)N[C@@H](CC(C)C)C(O)CC(N)=O)C(C)C (stereo partly drawn) | > 330000 nM | ~1000 nM | 
6 | CC(C)CCNC(=O)[C@H](C)NC(=O)C[C@@H](O)C(CC(C)C)NC(=O)[C@H](NC(=O)CC(C)C)C(C)C (stereo partly drawn) |  |  | 3000 nM

— ChEMBL document CHEMBL1121520, “Synthesis of analogues of the carboxyl protease inhibitor pepstatin. Effects of structure on inhibition of pepsin and renin” (J Med Chem, 1980)
